# Results reported in ChEMBL document CHEMBL1132112, “Novel modifications in the alkenyldiarylmethane (ADAM) series of non-nucleoside reverse transcriptase inhibitors” (J Med Chem, 1999).
# Columns and labels:
# [1] = system: CEM-SS; experiment: Inhibition of cytopathic effect of HIV-1 RT containing the specified mutation 4X resistant to AZT in CEM-SS cells.; format: functional, cell-based; conditions: Homo sapiens
# [2] = system: CEM-SS; experiment: Fold resistance of HIV-1 RT containing the specified mutation V106A in CEM-SS cells; format: functional, Homo sapiens
# Procedure, shortened: (§1)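 Fold resistance of mutant HIV-1 viruses whose RT carries the listed mutation(s), measured against a virus containing wild-type NL4-3 RT. Anti-HIV readout by CEM-SS cytopathic-effect protection.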
# [3] = system: CEM-SS; experiment: Fold resistance of HIV-1 RT containing the specified mutation V108I in CEM-SS cells; format: functional, Homo sapiens; procedure, shortened: as §1
# [4] = system: CEM-SS; experiment: 50% inhibitory concentration for cytopathicity of HIV-1 RF in CEM-SS cells.; format: functional, cell-based; conditions: Homo sapiens
# Procedure, shortened: (§2)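 CEM-SS cells infected with HIV-1 RF; drug-induced protection from viral cytopathic effect read by XTT, as percent of uninfected drug-free control. EC50 is the concentration giving 50% protection. Triplicate wells on each plate, two sister plates; the plate EC50s (each a triplicate average) were averaged. XTT results were confirmed by supernatant RT and p24 levels. NA means no inhibition up to the concentration cytotoxic to uninfected cells.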
# [5] = system: CEM-SS; experiment: Fold resistance of HIV-1 RT containing the specified mutation 4X resistant to AZT in CEM-SS cells; NC=No significant change in sensitivity; format: functional, cell-based; conditions: Homo sapiens; procedure, shortened: as §1
# [6] = system: CEM-SS; experiment: Fold resistance of HIV-1 RT containing the specified mutation K101E in CEM-SS cells; NC=No significant change in sensitivity; format: functional, cell-based; conditions: Homo sapiens; procedure, shortened: as §1
# [7] = system: CEM-SS; experiment: Fold resistance of HIV-1 RT containing the specified mutation K103N in CEM-SS cells; format: functional, Homo sapiens; procedure, shortened: as §1
# [8] = system: CEM-SS; experiment: Fold resistance of HIV-1 RT containing the specified mutation L100I in CEM-SS cells; format: functional, Homo sapiens; procedure, shortened: as §1
# [9] = system: CEM-SS; experiment: Fold resistance of HIV-1 RT containing the specified mutation L100I resistant to AZT in CEM-SS cells; format: functional, Homo sapiens; procedure, shortened: as §1
# [10] = system: CEM-SS; experiment: Inhibition of cytopathic effect of HIV-1 RT containing the specified mutation A98G in CEM-SS cells.; format: functional, cell-based, Homo sapiens
# [11] = system: CEM-SS; experiment: Inhibition of cytopathic effect of HIV-1 RT containing the specified mutation K101E in CEM-SS cells.; format: functional, cell-based, Homo sapiens
# [12] = system: CEM-SS; experiment: Inhibition of cytopathic effect of HIV-1 RT containing the specified mutation K103N in CEM-SS cells.; format: functional, cell-based, Homo sapiens
# [13] = system: CEM-SS; experiment: Inhibition of cytopathic effect of HIV-1 RT containing the specified mutation L100I in CEM-SS cells.; format: functional, cell-based, Homo sapiens
# [14] = system: CEM-SS; experiment: Inhibition of cytopathic effect of HIV-1 RT containing the specified mutation L100I resistant to AZT in CEM-SS cells.; format: functional, cell-based, Homo sapiens
# [15] = system: CEM-SS; experiment: Inhibition of cytopathic effect of HIV-1 RT containing the specified mutation L74V in CEM-SS cells.; format: functional, cell-based, Homo sapiens
# [16] = system: CEM-SS; experiment: Inhibition of cytopathic effect of HIV-1 RT containing the specified mutation V106A in CEM-SS cells.; format: functional, cell-based, Homo sapiens
# [17] = system: CEM-SS; experiment: Inhibition of cytopathic effect of HIV-1 RT containing the specified mutation V108I in CEM-SS cells.; format: functional, cell-based, Homo sapiens
# [18] = system: CEM-SS; experiment: Inhibition of cytopathic effect of HIV-1 RT containing the specified mutation V179D in CEM-SS cells.; format: functional, cell-based, Homo sapiens
# [19] = system: CEM-SS; experiment: Inhibition of cytopathic effect of HIV-1 RT containing the specified mutation Y181C in CEM-SS cells.; format: functional, cell-based, Homo sapiens
# [20] = system: CEM-SS; experiment: Inhibition of cytopathic effect of HIV-1 RT containing the specified mutation Y181C resistant to AZT in CEM-SS cells.; format: functional, cell-based, Homo sapiens
# [21] = system: CEM-SS; experiment: Inhibition of cytopathic effect of HIV-1 RT containing the specified mutation Y188C in CEM-SS cells.; format: functional, cell-based, Homo sapiens
# [22] = system: CEM-SS; experiment: Fold resistance of HIV-1 RT containing the specified mutation V179D in CEM-SS cells; format: functional, Homo sapiens; procedure, shortened: as §1
# [23] = system: CEM-SS; experiment: Fold resistance of HIV-1 RT containing the specified mutation Y181C in CEM-SS cells; format: functional, Homo sapiens; procedure, shortened: as §1
# [24] = system: CEM-SS; experiment: Fold resistance of HIV-1 RT containing the specified mutation Y181C resistant to AZT in CEM-SS cells; format: functional, Homo sapiens; procedure, shortened: as §1
# [25] = system: CEM-SS; experiment: Fold resistance of HIV-1 RT containing the specified mutation Y188C in CEM-SS cells; format: functional, Homo sapiens; procedure, shortened: as §1
# [26] = system: CCRF-CEM; experiment: Concentration inhibiting 50% of mock-infected CEM cells.; format: functional; conditions: Homo sapiens
# Procedure, shortened: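 Uninfected (mock-infected) CEM-SS cultures exposed to drug. Viability by XTT, expressed as percent of drug-free control. CC50 is the concentration causing 50% cell death. Triplicates on each plate, two sister plates averaged.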
# [27] = system: Human immunodeficiency virus 1; experiment: Inhibition of cytopathic effect of HIV-1 strain wild type enzyme NL4-3 in CEM-SS cells.; format: functional, organism-based; conditions: Human immunodeficiency virus 1, CEM-SS
# [28] = biological target: T1, Human immunodeficiency virus type 1 reverse transcriptase (Human immunodeficiency virus 1, UniProt Q72547); experiment: Inhibition of HIV-1 Reverse transcriptase using poly-(rc)-oligo(dg) as the template primer.
# Procedure, shortened: (§3)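 Purified p66/51 HIV-1 reverse transcriptase. Inhibition read as incorporation of [32P]-TTP into poly(rA)·oligo(dT) or of [32P]GTP into poly(rC)·oligo(dG) homopolymer template-primer.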
# [29] = Therapeutic index was determined for the compound as CC50/EC50; conditions: read-out: TI
# Procedure, shortened: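 Ratio of CC50 (XTT viability, uninfected CEM-SS) to EC50 (XTT protection from HIV-1 RF cytopathicity in CEM-SS). Both values come from triplicates on each plate, two sister plates averaged. NA means no antiviral inhibition up to the cytotoxic concentration.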
# [30] = biological target: T1, Human immunodeficiency virus type 1 reverse transcriptase; experiment: Inhibition of HIV-1 Reverse transcriptase using poly-(ra)-oligo(dt) as the template primer.; procedure, shortened: as §3
# [31] = system: CEM-SS; experiment: Fold resistance of HIV-1 RT containing the specified mutation L74V in CEM-SS cells; S=Enhanced sensitivity; format: functional, cell-based; conditions: Homo sapiens; procedure, shortened: as §1
# [32] = system: CEM-SS; experiment: Fold resistance of HIV-1 RT containing the specified mutation A98G in CEM-SS cells; format: functional, Homo sapiens; procedure, shortened: as §1
# [33] = system: CEM-SS; experiment: 50% inhibitory concentration for cytopathicity of HIV-1 RF in CEM-SS cells; NA=Not active; format: functional, cell-based, Homo sapiens; procedure, shortened: as §2
# [34] = system: CEM-SS; experiment: 50% inhibitory concentration for cytopathicity of HIV-1 RF in CEM-SS cells; NA=Not active (EC50 uM); format: functional, cell-based, Homo sapiens; procedure, shortened: as §2
# [35] = biological target: T1, Human immunodeficiency virus type 1 reverse transcriptase; experiment: Inhibition of HIV-1 Reverse transcriptase using poly-(rc)-oligo(dg) as the template primer; NI=No inhibition
# Procedure, shortened: (§4)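 Purified p66/51 HIV-1 reverse transcriptase. Inhibition read as incorporation of [32P]-TTP into poly(rA)·oligo(dT) or of [32P]GTP into poly(rC)·oligo(dG) homopolymer template-primer. IC50 taken as concentration giving 50% inhibition.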
# [36] = biological target: T1, Human immunodeficiency virus type 1 reverse transcriptase; experiment: Inhibition of HIV-1 Reverse transcriptase using poly-(ra)-oligo(dt) as the template primer; no inhibition; procedure, shortened: as §4
# [37] = biological target: T1, Human immunodeficiency virus type 1 reverse transcriptase; experiment: Inhibition of HIV-1 Reverse transcriptase using poly-(ra)-oligo(dt) as the template primer; NI=No inhibition; procedure, shortened: as §4
# [38] = system: CEM-SS; experiment: Fold resistance of HIV-1 RT containing the specified mutation V106A in CEM-SS cells.; format: functional, Homo sapiens
# [39] = system: CEM-SS; experiment: Fold resistance of HIV-1 RT containing the specified mutation 4X AZT in CEM-SS cells; S=Enhanced sensitivity; format: functional, cell-based; conditions: Homo sapiens
# [40] = system: CEM-SS; experiment: Fold resistance of HIV-1 RT containing the specified mutation A98G in CEM-SS cells.; format: functional, Homo sapiens
# [41] = system: CEM-SS; experiment: Fold resistance of HIV-1 RT containing the specified mutation K101E in CEM-SS cells.; format: functional, Homo sapiens
# [42] = system: CEM-SS; experiment: Fold resistance of HIV-1 RT containing the specified mutation K103N in CEM-SS cells; NC=No significant change in sensitivity; format: functional, cell-based; conditions: Homo sapiens
# [43] = system: CEM-SS; experiment: Fold resistance of HIV-1 RT containing the specified mutation V179D in CEM-SS cells.; format: functional, Homo sapiens
# [44] = system: CEM-SS; experiment: Fold resistance of HIV-1 RT containing the specified mutation Y181C in CEM-SS cells.; format: functional, Homo sapiens
# [45] = system: CEM-SS; experiment: Fold resistance of HIV-1 RT containing the specified mutation Y188C in CEM-SS cells.; format: functional, Homo sapiens
# [46] = system: CEM-SS; experiment: Fold resistance of the specific mutation in RT to the compound; S=Enhanced sensitivity; format: functional, cell-based; conditions: Homo sapiens
smiles,measurement,setting,value
COC(=O)CCCC=C(c1cc(Br)c(OC)c(C(=O)OC)c1)c1cc(Br)c(OC)c(C(=O)OC)c1,EC50,[1],0.07 µM
same,Fold resistance,[2],158.5
same,Fold resistance,[3],10
same,EC50,[4],0.0013 µM
same,Fold resistance,[5],No significant changed
same,Fold resistance,[6],No significant changed
same,Fold resistance,[7],7
same,Fold resistance,[8],4.3
same,Fold resistance,[9],5.5
same,EC50,[10],0.22 µM
same,EC50,[11],0.07 µM
same,EC50,[12],0.42 µM
same,EC50,[13],0.26 µM
same,EC50,[14],0.33 µM
same,EC50,[15],0.019 µM
same,EC50,[16],9.51 µM
same,EC50,[17],0.67 µM
same,EC50,[18],40.2 µM
same,EC50,[19],6.13 µM
same,EC50,[20],3.5 µM
same,EC50,[21],1.73 µM
same,Fold resistance,[22],670
same,Fold resistance,[23],102
same,Fold resistance,[24],58.3
same,Fold resistance,[25],28.8
same,CC50,[26],13 µM
same,EC50,[27],0.06 µM
same,IC50,[28],0.3 µM
same,selectivity ratio,[29],10000
same,IC50,[30]; read-out: IC50,1 µM
same,Fold resistance,[31],Enhanced sensitivity
same,Fold resistance,[32],3.7
CCC1(CCC/C=C(\c2cc(Cl)c(OC)c(C=O)c2)c2cc(Cl)c(OC)c(CO)c2)OCCO1,EC50,[33],Not Active
same,CC50,[26],5.8 µM
same,IC50,[28],31.6 µM
same,IC50,[30],No inhibition
CCC1(CCCC=C(c2cc(Cl)c(OC)c(C(=O)OC)c2)c2cc(Cl)c(OC)c(C(=O)OC)c2)OCCO1,EC50,[34],Not Active
same,CC50,[26],19.9 µM
same,IC50,[35],Not Active
same,IC50,[36],Not Active
COC(=O)CCCC=C(c1cc(Cl)c(OC)c(C(=O)OC)c1)c1cc(Cl)c(OC)c(C(=O)OC)c1,EC50,[12],> 50 µM
same,EC50,[13],> 0.16 µM
same,EC50,[19],> 50 µM
same,EC50,[20],> 50 µM
same,CC50,[26],31.6 µM
same,EC50,[27],1.78 µM
COC(=O)c1cc(C(=CCCCCCl)c2cc(Cl)c(OC)c(C(=O)OC)c2)cc(Cl)c1OC,EC50,[4],50.5 µM
same,CC50,[26],> 316 µM
same,IC50,[37],Not Active
CCCCCC=C(c1cc(Br)c(OC)c(C(=O)OC)c1)c1cc(Br)c(OC)c(C(=O)OC)c1,Fold resistance,[38],>8
same,Fold resistance,[39],Enhanced sensitivity
same,Fold resistance,[40],2
same,Fold resistance,[41],>8
same,Fold resistance,[42],No significant changed
same,Fold resistance,[43],>8
same,Fold resistance,[44],>8
same,Fold resistance,[45],>8
same,Fold resistance,[46],Enhanced sensitivity
CCC(=O)CCCC=C(c1cc(Cl)c(OC)c(C=O)c1)c1cc(Cl)c(OC)c(C=O)c1,EC50,[33],Not Active
same,CC50,[26],1.13 µM
